In ChEMBL document CHEMBL1137778, “One scaffold, three binding modes: novel and selective pteridine reductase 1 inhibitors derived from fragment hits discovered by virtual screening” (J Med Chem, 2009):
Calls of active or inactive are those of the source. The calls are words filed in the database; no cut-off is given here.

Experiments:
[1] = molecular target: T1, Pteridine reductase, putative (Trypanosoma brucei, UniProt Q581W1); experiment: Apparent inhibition of Trypanosoma brucei pteridine reductase 1-mediated reduction of cytochrome c; conditions: read-out: Ki(app)
T1 sequence (Q581W1 whole entry): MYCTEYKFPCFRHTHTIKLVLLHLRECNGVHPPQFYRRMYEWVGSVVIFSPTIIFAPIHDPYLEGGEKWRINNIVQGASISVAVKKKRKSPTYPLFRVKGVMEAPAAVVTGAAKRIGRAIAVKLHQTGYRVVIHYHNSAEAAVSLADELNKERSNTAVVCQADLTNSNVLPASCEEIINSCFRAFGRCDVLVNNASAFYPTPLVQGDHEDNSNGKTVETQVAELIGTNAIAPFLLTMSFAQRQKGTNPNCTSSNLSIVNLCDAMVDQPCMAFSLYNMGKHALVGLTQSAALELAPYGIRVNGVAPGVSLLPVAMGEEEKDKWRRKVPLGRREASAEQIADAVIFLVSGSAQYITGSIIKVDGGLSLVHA
How it was run: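 TbPTR1 activity read through cytochrome c reduction coupled to enzymatic H4B formation. Absorbance at 550 nm read within the linear phase. Kiapp derived by fitting a modified Morrison equation.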

[2] = molecular target: Bifunctional dihydrofolate reductase-thymidylate synthase (Trypanosoma brucei brucei) (UniProt Q27783); experiment: Inhibition of Trypanosoma brucei DHFR-mediated reduction of cytochrome c at upto 30 uM
Bifunctional dihydrofolate reductase-thymidylate synthase (Trypanosoma brucei brucei), sequence (Q27783 whole entry, looked up): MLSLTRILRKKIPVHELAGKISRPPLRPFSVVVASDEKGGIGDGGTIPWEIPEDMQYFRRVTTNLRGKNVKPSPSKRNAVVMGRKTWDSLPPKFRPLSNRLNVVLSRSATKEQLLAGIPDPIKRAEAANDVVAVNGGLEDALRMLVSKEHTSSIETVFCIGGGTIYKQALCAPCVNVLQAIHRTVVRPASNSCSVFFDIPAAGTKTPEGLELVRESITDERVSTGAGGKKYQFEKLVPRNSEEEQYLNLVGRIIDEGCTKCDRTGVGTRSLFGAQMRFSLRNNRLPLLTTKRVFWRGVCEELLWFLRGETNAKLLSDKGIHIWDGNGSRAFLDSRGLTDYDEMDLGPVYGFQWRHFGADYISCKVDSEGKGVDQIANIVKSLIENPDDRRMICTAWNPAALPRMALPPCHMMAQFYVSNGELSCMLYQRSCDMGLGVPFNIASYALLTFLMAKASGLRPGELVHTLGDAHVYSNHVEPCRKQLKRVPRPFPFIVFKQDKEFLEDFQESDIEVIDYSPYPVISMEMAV
How it was run: (§1)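 DHFR (T. brucei or human) activity followed by cytochrome c reduction coupled to enzymatic tetrahydrofolate production: 20 mM sodium citrate, 1 mM EDTA, H2F (4.4 μM), cytc (81 μM), NADPH (100 μM), pH 7.4. Absorbance at 550 nm read within the linear phase. Compounds tested up to 30 μM if PTR1 Kiapp below 1 μM, otherwise up to 500 μM.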

[3] = molecular target: T2, Dihydrofolate reductase (Homo sapiens) (UniProt P00374); experiment: Inhibition of human DHFR-mediated reduction of cytochrome c at upto 30 uM; how it was run: as §1
T2 sequence (whole entry): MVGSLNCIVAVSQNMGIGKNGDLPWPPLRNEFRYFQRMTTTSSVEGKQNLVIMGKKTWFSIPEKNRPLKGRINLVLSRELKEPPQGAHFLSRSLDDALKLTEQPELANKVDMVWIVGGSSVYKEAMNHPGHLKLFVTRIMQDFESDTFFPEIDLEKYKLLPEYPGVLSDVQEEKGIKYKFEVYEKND

[4] = system: Trypanosoma brucei; experiment: Antitrypanosomal activity against Trypanosoma brucei by cell culture assay; format: functional, organism-based
[5] = Distribution coefficient, log D of the compound; format: physicochemical; conditions: octanol/water
[6] = molecular target: Bifunctional dihydrofolate reductase-thymidylate synthase (Trypanosoma brucei brucei) (UniProt Q27783); experiment: Inhibition of Trypanosoma brucei DHFR-mediated reduction of cytochrome c at upto 500 uM; how it was run: as §1
[7] = molecular target: T2, Dihydrofolate reductase (Homo sapiens); experiment: Inhibition of human DHFR-mediated reduction of cytochrome c at upto 500 uM; how it was run: as §1
[8] = molecular target: T3, Pteridine reductase, putative (Trypanosoma brucei) (UniProt Q581W1); experiment: Inhibition of Trypanosoma brucei pteridine reductase 1 at 100 uM
T3 sequence (whole entry): T1 sequence (Q581W1 whole entry)
How it was run: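 TbPTR1 activity followed by cytochrome c reduction coupled to enzymatic tetrahydrobiopterin production: 20 mM sodium citrate, 1 mM EDTA, H2B (0.35 μM), cytc (81 μM), NADPH (100 μM), pH 6.0. Absorbance at 550 nm read within the linear phase. Fragment hits tested once at 100 μM as percent inhibition.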

Structure (SMILES) | inhibition [8] | other results
Nc1nc2cccc(-c3ccccc3)c2n1Cc1ccc(Cl)c(Cl)c1 | – | Ki [1]: 0.007 µM; inhibition [2]: inactive; inhibition [3]: inactive; EC50 [4]: 10 µM; logD [5]: 3.7
Cc1cccc(-c2ccc3nc(N)[nH]c3c2)c1 | – | Ki [1]: 9.8 µM; inhibition [6]: inactive; inhibition [7]: inactive
COc1ccccc1-c1nnc(N)[nH]1 | 19.8% | –
Cc1[nH]c(=O)[nH]c(=O)c1Cc1ccccc1 | -0.3% | –
O=c1[nH]cc(/N=C/c2ccc(Br)cc2)c(=O)[nH]1 | 4.5% | –
O=C(Cc1ccccc1Cl)Nc1c[nH]c(=O)[nH]c1=O | 21% | –
O=C(Nc1ncnc2nc[nH]c12)c1ccccc1 | 4.5% | –
Cc1ccc(-c2n[nH]c(N)n2)cc1 | 20.2% | –
O=c1[nH]cc(COCc2ccccc2)c(=O)[nH]1 | 5.7% | –
Nc1nc(CNC(=O)c2ccccc2)n[nH]1 | 10.7% | –
Nc1nc(SCC(=O)NCc2ccco2)n[nH]1 | 3.3% | –
CC(C)CSc1n[nH]c(N)n1 | 0.9% | –
Nc1nc2ccc(Cl)cc2[nH]1 | 72.3% | Ki [1]: 10.6 µM; inhibition [6]: inactive; Activity [7]: inactive
Nc1nc(-c2ccncc2)cs1 | 31.3% | –
Cc1cc(C)n(-c2cc(=O)[nH]c(=O)[nH]2)n1 | -4% | –
Nc1nc(Cc2nnc(N)[nH]2)n[nH]1 | 11.4% | –
Nc1nc(NCc2ccc(F)cc2)n[nH]1 | 19.3% | –
Cc1ccc(CSc2n[nH]c(N)n2)c(C)c1 | 17.6% | –
Cc1ccc(CNc2n[nH]c(N)n2)cc1 | 44.2% | –
O=c1[nH]c(=O)c2c(-c3ccccc3)csc2[nH]1 | 36.3% | –
Nc1nc2ccc(C(=O)N3CCCCC3)cc2s1 | 49.9% | Ki [1]: 141 µM; inhibition [6]: inactive; inhibition [7]: inactive
COC(=O)c1ccc2nc(N)sc2c1 | – | Ki [1]: 21.1 µM; inhibition [6]: inactive; inhibition [7]: inactive
CC(Nc1c[nH]c(=O)[nH]c1=O)c1ccccc1 (centres undefined) | 17.4% | –
CCn1c(N)nc2ccccc21 | – | Ki [1]: > 200 µM; inhibition [6]: inactive; inhibition [7]: inactive
CCc1n[nH]c(N)n1 | -3.5% | –

Structure (SMILES) | inhibition [8] | other results
CC(C)c1n[nH]c(N)n1 | 3.9% | –
CNc1nc(N)c(C(=O)c2ccccc2)s1 | 18.1% | –
Nc1nnc(SCC(=O)NCc2ccc3c(c2)OCO3)[nH]1 | 38.5% | –
Nc1nc(-c2ccc3c(c2)CCC3)cs1 | 32.3% | –
Oc1ncc(/N=C/c2ccccc2)c(O)n1 | 22.8% | –
CNc1nc(N)c(C(=O)C(C)(C)C)s1 | 23% | –
O=c1cc(Nc2ccc(Cl)cc2)[nH]c(=O)[nH]1 | 11.8% | –
OCCNc1ncnc2[nH]cnc12 | 5.9% | –
Nc1nc(CCc2n[nH]c(N)n2)n[nH]1 | 6.9% | –
c1nc(NCC2CCCO2)c2nc[nH]c2n1 (centres undefined) | 25.1% | –
Nc1nnc(-c2ccc(Cl)cc2Cl)[nH]1 | 18.8% | –
Nc1nc(-c2ccc(O)cc2)cs1 | 43.2% | –
c1ccc(CCNc2ncnc3[nH]cnc23)cc1 | 66.4% | –
N#Cc1ccc(CSc2nnc(N)s2)cc1 | 23.1% | –
Nc1nc2ccccc2[nH]1 | – | Ki [1]: 288 µM; inhibition [6]: inactive; inhibition [7]: inactive
Nc1nc(-c2ccc(Br)cc2)n[nH]1 | -0.8% | –
Nc1nc2ccccc2n1CCc1ccccc1 | – | inhibition [6]: inactive; inhibition [7]: inactive
Nc1nc(-c2ccccc2Cl)n[nH]1 | 9.3% | –
Nc1nc2cccc(Cl)c2n1Cc1ccc(Cl)c(Cl)c1 | – | Ki [1]: 0.51 µM; inhibition [2]: inactive; inhibition [3]: inactive
Nc1nc(C2CCCCC2)n[nH]1 | 45.1% | –
O=C(Nc1c[nH]c(=O)[nH]c1=O)c1ccccc1F | 7.9% | –
CCCOc1cccc2nc(N)n(Cc3ccc(Cl)c(Cl)c3)c12 | – | Ki [1]: 0.047 µM; inhibition [2]: inactive; inhibition [3]: inactive
CC(C)CC(=O)Nc1c[nH]c(=O)[nH]c1=O | 5% | –
Nc1nc2ccccc2n1Cc1ccc(Cl)c(Cl)c1 | – | Ki [1]: 0.4 µM; inhibition [2]: inactive; inhibition [3]: inactive
